Source: ChEMBL document CHEMBL6177937, “Design, synthesis, and biological evaluation of novel thiazole derivatives as PI3K/mTOR dual inhibitors” (RSC Med Chem, 2024)

How the values were obtained:
CCRF-CEM = experiment: Growth inhibition of human CCRF-CEM cells measured after 48 hrs by SRB assay; format: functional
In short: (§1)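 NCI 60-line format with five concentrations (10-fold or ½-log serial dilutions) from DMSO stocks in medium with 50 μg/mL gentamicin. Cells preincubated 24 h, then exposed 48 h at 37°C, 5% CO2. Time-zero plates TCA-fixed. SRB absorbance read at 515 nm. GI50 taken from [(Ti−Tz)/(C−Tz)]×100 = 50. Out-of-range values are expressed as > or < the highest or lowest concentration tested.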

HL-60 [1] = experiment: Growth inhibition of human HL-60 cells measured after 48 hrs by SRB assay; format: functional; conditions: for CC50: read-out: LC50 (the source's name); in short: as §1
K562 = experiment: Growth inhibition of human K562 cells measured after 48 hrs by SRB assay; format: functional; in short: as §1
EKVX = experiment: Growth inhibition of human EKVX cells measured after 48 hrs by SRB assay; format: functional; in short: as §1
HOP-62 = experiment: Growth inhibition of human HOP-62 cells measured after 48 hrs by SRB assay; format: functional; in short: as §1
HOP-92 = experiment: Growth inhibition of human HOP-92 cells measured after 48 hrs by SRB assay; format: functional; in short: as §1
NCI-H226 = experiment: Growth inhibition of human NCI-H226 cells measured after 48 hrs by SRB assay; format: functional; in short: as §1
NCI-H23 = experiment: Growth inhibition of human NCI-H23 cells measured after 48 hrs by SRB assay; format: functional; in short: as §1
NCI-H460 = experiment: Growth inhibition of human NCI-H460 cells measured after 48 hrs by SRB assay; format: functional; in short: as §1
NCI-H522 = experiment: Growth inhibition of human NCI-H522 cells measured after 48 hrs by SRB assay; format: functional; in short: as §1
COLO 205 = experiment: Growth inhibition of human COLO 205 cells measured after 48 hrs by SRB assay; format: functional; in short: as §1
HCC 2998 = experiment: Growth inhibition of human HCC 2998 cells measured after 48 hrs by SRB assay; format: functional; in short: as §1
HCT-116 = experiment: Growth inhibition of human HCT-116 cells measured after 48 hrs by SRB assay; format: functional; in short: as §1
HCT-15 = experiment: Growth inhibition of human HCT-15 cells measured after 48 hrs by SRB assay; format: functional; in short: as §1
SF-268 = experiment: Growth inhibition of human SF-268 cells measured after 48 hrs by SRB assay; format: functional
In short: (§2)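 NCI 60-line SRB screen: cells seeded […], grown 24 h at 37°C, 5% CO2, then exposed 48 h to five concentrations (10-fold or ½-log dilutions from DMSO stock). Adherent cells fixed with cold TCA (final 10%), suspension cells with 80% TCA (final 16%); SRB stained, read at 515 nm. GI50 from time-zero, control and treated absorbances.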

SF-295 = experiment: Growth inhibition of human SF-295 cells measured after 48 hrs by SRB assay; format: functional; conditions: for CC50: read-out: LC50 (the source's name); in short: as §2
SNB-19 = experiment: Growth inhibition of human SNB-19 cells measured after 48 hrs by SRB assay; format: functional; in short: as §2
SNB-75 = experiment: Growth inhibition of human SNB-75 cells measured after 48 hrs by SRB assay; format: functional; in short: as §2
U-251 = experiment: Growth inhibition of human U-251 cells measured after 48 hrs by SRB assay; format: functional; in short: as §2
M14 = experiment: Growth inhibition of human M14 cells measured after 48 hrs by SRB assay; format: functional; in short: as §1
SK-MEL-2 = experiment: Growth inhibition of human SK-MEL-2 cells measured after 48 hrs by SRB assay; format: functional; in short: as §2
SK-MEL-5 = experiment: Growth inhibition of human SK-MEL-5 cells measured after 48 hrs by SRB assay; format: functional; in short: as §2
OVCAR-3 = experiment: Growth inhibition of human OVCAR-3 cells measured after 48 hrs by SRB assay; format: functional; in short: as §1
OVCAR-4 = experiment: Growth inhibition of human OVCAR-4 cells measured after 48 hrs by SRB assay; format: functional; in short: as §1
CAKI-1 = experiment: Growth inhibition of human CAKI-1 cells measured after 48 hrs by SRB assay; format: functional; in short: as §1
RXF 393 = experiment: Growth inhibition of human RXF 393 cells measured after 48 hrs by SRB assay; format: functional; in short: as §2
SN12C = experiment: Growth inhibition of human SN12C cells measured after 48 hrs by SRB assay; format: functional; in short: as §2
UO-31 = experiment: Growth inhibition of human UO-31 cells measured after 48 hrs by SRB assay; format: functional; conditions: for CC50: read-out: LC50 (the source's name); in short: as §2
PC-3 = experiment: Growth inhibition of human PC-3 cells measured after 48 hrs by SRB assay; format: functional; in short: as §2
DU-145 = experiment: Growth inhibition of human DU-145 cells measured after 48 hrs by SRB assay; format: functional; in short: as §1
MCF7 = experiment: Growth inhibition of human MCF7 cells measured after 48 hrs by SRB assay; format: functional; in short: as §1
T47D = experiment: Growth inhibition of human T47D cells measured after 48 hrs by SRB assay; format: functional; in short: as §2
HL-60 [2] = experiment: Cytotoxicity against human HL-60 cells assessed as reduction in cell viability measured after 24 hrs by MTT assay; format: functional, cell-based; conditions: HL-60, 24 h
In short: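 MTT viability with 24 h incubation in 96-well plates. Five semi-log concentrations from 0.01 to 100 μM. Formazan absorbance read at 570 nm, with 690 nm background subtracted. Run in triplicate. IC50 obtained by sigmoidal dose-response fitting. Cells are leukemia HL-60(TB) and normal lymphocytes (PCS-800-017).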

HL-60 [3] = experiment: Induction of apoptosis in human HL-60 cells assessed as increase in total apoptotic cells measured after 24 hrs by Annexin-V/propidium iodide staining based flow cytometry relative to control; format: functional
HL-60 [4] = experiment: Induction of apoptosis in human HL-60 cells assessed as early apoptotic cells measured after 24 hrs by Annexin-V/propidium iodide staining based flow cytometry (reference value: 0.61%); format: functional
HL-60 [5] = experiment: Induction of apoptosis in human HL-60 cells assessed as late apoptotic cells measured after 24 hrs by Annexin-V/propidium iodide staining based flow cytometry (reference value: 0.61%); format: functional

CCOc1cc(/C=N/Nc2nc(-c3cccc([N+](=O)[O-])c3)cs2)ccc1O
GI50 (CCRF-CEM): 2.03 µM
TGI (CCRF-CEM): 29.6 µM
GI50 (HL-60 [1]): 2.32 µM
TGI (HL-60 [1]): 7.84 µM
CC50 (HL-60 [1]): > 100 µM
GI50 (K562): 3.05 µM
TGI (K562): 34.3 µM
GI50 (EKVX): 3.17 µM
TGI (EKVX): 16.4 µM
GI50 (HOP-62): 2.51 µM
TGI (HOP-62): 6.92 µM
GI50 (HOP-92): 3.2 µM
TGI (HOP-92): 30.9 µM
GI50 (NCI-H226): 2.36 µM
TGI (NCI-H226): 6.22 µM
GI50 (NCI-H23): 1.99 µM
TGI (NCI-H23): 5.14 µM
GI50 (NCI-H460): 2.4 µM
TGI (NCI-H460): 5.81 µM
GI50 (NCI-H522): 1.85 µM
TGI (NCI-H522): 4.21 µM
GI50 (COLO 205): 16.4 µM
TGI (COLO 205): 38.7 µM
GI50 (HCC 2998): 3.43 µM
TGI (HCC 2998): 19.8 µM
GI50 (HCT-116): 2.34 µM
TGI (HCT-116): 5.83 µM
GI50 (HCT-15): 2.86 µM
TGI (HCT-15): 11.8 µM
GI50 (SF-268): 3.45 µM
TGI (SF-268): 27.4 µM
GI50 (SF-295): 2 µM
TGI (SF-295): 4.28 µM
CC50 (SF-295): 9.16 µM
GI50 (SNB-19): 3.35 µM
TGI (SNB-19): 20.8 µM
GI50 (SNB-75): 2.72 µM
TGI (SNB-75): 13.1 µM
GI50 (U-251): 3.08 µM
TGI (U-251): 14.1 µM
GI50 (M14): 1.85 µM
TGI (M14): 3.89 µM
GI50 (SK-MEL-2): 2.48 µM
TGI (SK-MEL-2): 6.75 µM
GI50 (SK-MEL-5): 2.73 µM
TGI (SK-MEL-5): 9.14 µM
GI50 (OVCAR-3): 2.31 µM
TGI (OVCAR-3): 4.43 µM
GI50 (OVCAR-4): 2.41 µM
TGI (OVCAR-4): 8.05 µM
GI50 (CAKI-1): 2.18 µM
TGI (CAKI-1): 6.88 µM
GI50 (RXF 393): 1.89 µM
TGI (RXF 393): 4.82 µM
GI50 (SN12C): 2.41 µM
TGI (SN12C): 9.9 µM
GI50 (UO-31): 2.29 µM
TGI (UO-31): 8.85 µM
CC50 (UO-31): > 100 µM
GI50 (PC-3): 2.54 µM
TGI (PC-3): 11.4 µM
GI50 (DU-145): 3.43 µM
TGI (DU-145): 11.6 µM
GI50 (MCF7): 2.86 µM
TGI (MCF7): 10.9 µM
GI50 (T47D): 3.69 µM
TGI (T47D): 16.3 µM
IC50 (HL-60 [2]): 2.32 µM
fold change (FC) (HL-60 [3]): 23.07
Activity (HL-60 [4]): 31.19%
Activity (HL-60 [5]): 16.27%

O=[N+]([O-])c1cc(/C=N/Nc2nc(-c3ccc(Cl)cc3)cs2)ccc1Cl
GI50 (CCRF-CEM): 3.62 µM
TGI (CCRF-CEM): 52.9 µM
GI50 (HL-60 [1]): 2.29 µM
TGI (HL-60 [1]): 7.43 µM
CC50 (HL-60 [1]): > 100 µM
GI50 (K562): 5.86 µM
TGI (K562): 66.4 µM
GI50 (EKVX): 10.3 µM
TGI (EKVX): 22.9 µM
GI50 (HOP-62): 8.87 µM
TGI (HOP-62): 22.4 µM
GI50 (HOP-92): 2.59 µM
TGI (HOP-92): 10.8 µM
GI50 (NCI-H226): 4.21 µM
TGI (NCI-H226): 32.6 µM
GI50 (NCI-H23): 12.5 µM
TGI (NCI-H23): 40.9 µM
GI50 (NCI-H460): 13.6 µM
TGI (NCI-H460): 26.5 µM
GI50 (NCI-H522): 9.45 µM
TGI (NCI-H522): 67.6 µM
GI50 (COLO 205): 15.4 µM
TGI (COLO 205): 29.7 µM
GI50 (HCC 2998): 1.87 µM
TGI (HCC 2998): 3.55 µM
GI50 (HCT-116): 16.3 µM
TGI (HCT-116): 36.6 µM
GI50 (HCT-15): 13.1 µM
TGI (HCT-15): 42.1 µM
GI50 (SF-268): 8.44 µM
TGI (SF-268): 31.8 µM
GI50 (SF-295): 14.9 µM
TGI (SF-295): 28.3 µM
CC50 (SF-295): 53.8 µM
GI50 (SNB-19): 10.5 µM
TGI (SNB-19): 24.2 µM
GI50 (SNB-75): 14.8 µM
TGI (SNB-75): 40.1 µM
GI50 (U-251): 4.37 µM
TGI (U-251): 17 µM
GI50 (M14): 17 µM
TGI (M14): 45.6 µM
GI50 (SK-MEL-2): 24 µM
TGI (SK-MEL-2): 81.5 µM
GI50 (SK-MEL-5): 10.3 µM
TGI (SK-MEL-5): 24.5 µM
GI50 (OVCAR-3): 1.73 µM
TGI (OVCAR-3): 3.13 µM
GI50 (OVCAR-4): 8.25 µM
TGI (OVCAR-4): 35.9 µM
GI50 (CAKI-1): 14.6 µM
TGI (CAKI-1): 32.1 µM
GI50 (RXF 393): 11.9 µM
TGI (RXF 393): 30.6 µM
GI50 (SN12C): 15.1 µM
TGI (SN12C): 61.5 µM
GI50 (UO-31): 8.46 µM
TGI (UO-31): 20.7 µM
CC50 (UO-31): 45.5 µM
GI50 (PC-3): 1.91 µM
TGI (PC-3): 4.46 µM
GI50 (DU-145): 1.63 µM
TGI (DU-145): 3.07 µM
GI50 (MCF7): 1.79 µM
TGI (MCF7): 3.81 µM
GI50 (T47D): 1.8 µM
TGI (T47D): 3.81 µM
IC50 (HL-60 [2]): 2.29 µM
fold change (FC) (HL-60 [3]): 19.9
Activity (HL-60 [4]): 23.62%
Activity (HL-60 [5]): 17.92%
